Laboratory results: ChEMBL document CHEMBL4043093, “2-Oxo-3, 4-dihydropyrimido[4, 5-d]pyrimidinyl derivatives as new irreversible pan fibroblast growth factor receptor (FGFR) inhibitors” (Eur J Med Chem, 2017)

Key:
[1] = molecular target: Serine/threonine-protein kinase SIK2 (Homo sapiens) (UniProt Q9H0K1); assay: Inhibition of wild-type human full length SIK2 (M1 to N926 residues) expressed in Escherichia coli BL21 assessed as residual activity at 1000 nM after 30 mins by Kinomescan method relative to control
[2] = test system: Tyrosine-protein kinase ABL1 (Homo sapiens), P00519 [Y253F]; assay: Inhibition of human phosphorylated ABL1 Y253F mutant (S229 to K512 residues) expressed in HEK293 cells assessed as residual activity at 1000 nM after 30 mins by Kinomescan method relative to control; type: cell-based
Method in brief: (§1)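 Single-point screen at a fixed 1 µM, run within a 456-kinase DiscoveRx KINOMEscan panel. Each kinase's read-out is Percent Control, i.e. signal relative to a control without compound. Hits were scored by a Percent Control < 35 cut-off, and an S(35) selectivity score was calculated across the non-mutant kinases.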

[3] = molecular target: Fibroblast growth factor receptor 1 (Homo sapiens, UniProt P11362); assay: Inhibition of wild-type human partial length FGFR1 (P357 to V669 residues) expressed in Escherichia coli BL21 assessed as residual activity at 1000 nM after 30 mins by Kinomescan method relative to control
[4] = molecular target: Ephrin type-A receptor 3 (Homo sapiens) (UniProt P29320); assay: Inhibition of wild-type human partial length EPHA3 (D604 to K889 residues) expressed in Escherichia coli BL21 assessed as residual activity at 1000 nM after 30 mins by Kinomescan method relative to control
[5] = molecular target: Mitogen-activated protein kinase 6 (Homo sapiens) (UniProt Q16659); assay: Inhibition of wild-type human partial length ERK3 (M1 to P413 residues) expressed in Escherichia coli BL21 assessed as residual activity at 1000 nM after 30 mins by Kinomescan method relative to control
[6] = molecular target: Mitogen-activated protein kinase 13 (Homo sapiens) (UniProt O15264); assay: Inhibition of wild-type human full length p38-delta (M1 to L365 residues) expressed in Escherichia coli BL21 assessed as residual activity at 1000 nM after 30 mins by Kinomescan method relative to control
[7] = molecular target: Serine/threonine-protein kinase D1 (Homo sapiens) (UniProt Q15139); assay: Inhibition of wild-type human partial length PRKD1 (G551 to E870 residues) expressed in Escherichia coli BL21 assessed as residual activity at 1000 nM after 30 mins by Kinomescan method relative to control
[8] = test system: Phosphatidylinositol 4,5-bisphosphate 3-kinase catalytic subunit alpha isoform (Homo sapiens), P42336 [C420R]; assay: Inhibition of human partial length PIK3CA C420R mutant (R108 to N1068 residues) expressed in HEK293 cells assessed as residual activity at 1000 nM after 30 mins by Kinomescan method relative to control; type: cell-based
Method in brief: (§2)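 KINOMEscan binding panel of 456 kinases, with the test compound at a single concentration of 1 µM. Read-out is Percent Control.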

[9] = test system: Epidermal growth factor receptor (Homo sapiens), P00533 [G719S]; assay: Inhibition of human partial length EGFR G719S mutant (R669 to V1011 residues) expressed in Escherichia coli BL21 assessed as residual activity at 1000 nM after 30 mins by Kinomescan method relative to control; method in brief: as §2
[10] = molecular target: Serine/threonine-protein kinase ULK1 (Homo sapiens) (UniProt O75385); assay: Inhibition of wild-type human partial length ULK1 (M1 to T309 residues) expressed in HEK293 cells assessed as residual activity at 1000 nM after 30 mins by Kinomescan method relative to control; type: cell-based
[11] = molecular target: Serine/threonine-protein kinase 35 (Homo sapiens) (UniProt Q8TDR2); assay: Inhibition of wild-type human partial length STK35 (G182 to A534 residues) expressed in Escherichia coli BL21 assessed as residual activity at 1000 nM after 30 mins by Kinomescan method relative to control
[12] = molecular target: Calcium/calmodulin-dependent protein kinase type 1D (Homo sapiens) (UniProt Q8IU85); assay: Inhibition of wild-type human partial length CAMK1D (M1 to K299 residues) expressed in Escherichia coli BL21 assessed as residual activity at 1000 nM after 30 mins by Kinomescan method relative to control
[13] = molecular target: cGMP-dependent protein kinase 2 (Homo sapiens) (UniProt Q13237); assay: Inhibition of wild-type human partial length PRKG2 (S422 to F762 residues) expressed in HEK293 cells assessed as residual activity at 1000 nM after 30 mins by Kinomescan method relative to control; type: cell-based
[14] = molecular target: Serine/threonine-protein kinase mTOR (Homo sapiens) (UniProt P42345); assay: Inhibition of wild-type human partial length MTOR (L1382 to W2549 residues) expressed in HEK293 cells assessed as residual activity at 1000 nM after 30 mins by Kinomescan method relative to control; type: cell-based
[15] = test system: eIF-2-alpha kinase GCN2 (Homo sapiens), Q9P2K8 [S808G]; assay: Inhibition of wild-type human partial length GCN2 kinase domain 2 (R585 to T1018 residues) S808G mutant expressed in Escherichia coli BL21 assessed as residual activity at 1000 nM after 30 mins by Kinomescan method relative to control
[16] = molecular target: Serine/threonine-protein kinase SIK1 (Homo sapiens) (UniProt P57059); assay: Inhibition of wild-type human partial length SIK (M1 to Y304 residues) expressed in Escherichia coli BL21 assessed as residual activity at 1000 nM after 30 mins by Kinomescan method relative to control
[17] = molecular target: Angiopoietin-1 receptor (Homo sapiens) (UniProt Q02763); assay: Inhibition of wild-type human partial length TIE2 (N804 to T1112 residues) expressed in Escherichia coli BL21 assessed as residual activity at 1000 nM after 30 mins by Kinomescan method relative to control
[18] = molecular target: BMP-2-inducible protein kinase (Homo sapiens) (UniProt Q9NSY1); assay: Inhibition of wild-type human partial length BIKE (S34 to N329 residues) expressed in Escherichia coli BL21 assessed as residual activity at 1000 nM after 30 mins by Kinomescan method relative to control
[19] = molecular target: Serine/threonine-protein kinase Nek1 (Homo sapiens) (UniProt Q96PY6); assay: Inhibition of wild-type human partial length NEK1 (M1 to K278 residues) expressed in Escherichia coli BL21 assessed as residual activity at 1000 nM after 30 mins by Kinomescan method relative to control
[20] = test system: Proto-oncogene tyrosine-protein kinase receptor Ret (Homo sapiens), P07949 [M918T]; assay: Inhibition of human partial length RET M918T mutant (E713 to D1014 residues) expressed in Escherichia coli BL21 assessed as residual activity at 1000 nM after 30 mins by Kinomescan method relative to control; method in brief: as §1
[21] = molecular target: Casein kinase I isoform alpha (Homo sapiens) (UniProt P48729); assay: Inhibition of wild-type human partial length CSNK1A1 (M1 to L450 residues) expressed in HEK293 cells assessed as residual activity at 1000 nM after 30 mins by Kinomescan method relative to control; type: cell-based

Sequence of Proto-oncogene tyrosine-protein kinase receptor Ret (Homo sapiens), P07949 [M918T] (P07949 whole entry M918T, the tested form may be a part, canonical isoform): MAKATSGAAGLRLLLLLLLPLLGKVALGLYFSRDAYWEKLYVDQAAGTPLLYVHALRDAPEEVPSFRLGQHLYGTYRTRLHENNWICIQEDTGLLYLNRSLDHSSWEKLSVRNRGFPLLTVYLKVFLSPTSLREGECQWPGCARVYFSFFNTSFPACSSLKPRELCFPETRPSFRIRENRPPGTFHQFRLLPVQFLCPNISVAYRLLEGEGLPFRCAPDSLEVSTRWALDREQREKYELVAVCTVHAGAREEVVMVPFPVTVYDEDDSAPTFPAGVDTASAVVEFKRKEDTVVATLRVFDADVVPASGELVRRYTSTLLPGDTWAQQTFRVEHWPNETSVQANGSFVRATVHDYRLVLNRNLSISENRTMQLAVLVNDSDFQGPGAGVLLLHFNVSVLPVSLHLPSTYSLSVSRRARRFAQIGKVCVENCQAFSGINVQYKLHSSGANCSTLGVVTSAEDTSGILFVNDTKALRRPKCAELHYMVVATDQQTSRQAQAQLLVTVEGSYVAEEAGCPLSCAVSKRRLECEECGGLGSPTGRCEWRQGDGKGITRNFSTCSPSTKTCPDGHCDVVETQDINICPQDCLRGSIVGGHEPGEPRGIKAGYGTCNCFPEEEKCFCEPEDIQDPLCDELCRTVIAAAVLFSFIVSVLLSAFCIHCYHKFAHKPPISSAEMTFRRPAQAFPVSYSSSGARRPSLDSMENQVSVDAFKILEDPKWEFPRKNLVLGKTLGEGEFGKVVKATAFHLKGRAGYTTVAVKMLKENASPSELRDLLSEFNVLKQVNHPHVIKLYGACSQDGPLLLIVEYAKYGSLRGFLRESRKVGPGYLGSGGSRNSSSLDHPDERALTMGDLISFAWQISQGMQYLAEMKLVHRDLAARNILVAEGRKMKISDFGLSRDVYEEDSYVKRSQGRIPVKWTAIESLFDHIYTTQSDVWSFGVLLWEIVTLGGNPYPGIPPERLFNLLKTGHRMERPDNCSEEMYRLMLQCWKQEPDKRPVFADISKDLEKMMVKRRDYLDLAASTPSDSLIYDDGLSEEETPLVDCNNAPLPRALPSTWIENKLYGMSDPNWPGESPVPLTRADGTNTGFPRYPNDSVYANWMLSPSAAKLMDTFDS
Sequence of Serine/threonine-protein kinase D1 (Homo sapiens) (Q15139 whole entry, the tested form may be a part, canonical isoform): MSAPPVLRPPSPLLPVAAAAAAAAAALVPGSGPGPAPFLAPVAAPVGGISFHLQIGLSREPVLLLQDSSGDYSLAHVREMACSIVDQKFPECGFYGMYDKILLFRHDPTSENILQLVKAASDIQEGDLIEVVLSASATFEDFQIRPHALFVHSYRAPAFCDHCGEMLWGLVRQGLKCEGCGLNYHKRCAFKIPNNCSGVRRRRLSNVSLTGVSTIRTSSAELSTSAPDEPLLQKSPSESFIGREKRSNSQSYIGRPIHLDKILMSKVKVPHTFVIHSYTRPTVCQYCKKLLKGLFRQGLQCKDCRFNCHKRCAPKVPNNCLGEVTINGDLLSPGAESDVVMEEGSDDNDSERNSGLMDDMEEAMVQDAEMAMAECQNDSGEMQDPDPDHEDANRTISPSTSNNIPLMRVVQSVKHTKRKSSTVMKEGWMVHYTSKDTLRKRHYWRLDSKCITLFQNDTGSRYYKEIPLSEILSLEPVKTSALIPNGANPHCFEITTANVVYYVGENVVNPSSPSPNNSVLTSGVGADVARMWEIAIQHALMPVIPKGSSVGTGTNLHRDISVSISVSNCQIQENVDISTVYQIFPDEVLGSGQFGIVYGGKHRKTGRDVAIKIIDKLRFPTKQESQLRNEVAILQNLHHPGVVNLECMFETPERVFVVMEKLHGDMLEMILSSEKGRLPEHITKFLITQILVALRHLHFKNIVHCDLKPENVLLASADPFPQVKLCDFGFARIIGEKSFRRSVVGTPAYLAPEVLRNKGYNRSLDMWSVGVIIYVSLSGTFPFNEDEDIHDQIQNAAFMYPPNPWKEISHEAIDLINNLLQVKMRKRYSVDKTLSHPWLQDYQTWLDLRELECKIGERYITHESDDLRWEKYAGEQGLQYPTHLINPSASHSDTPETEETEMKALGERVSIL
Sequence of cGMP-dependent protein kinase 2 (Homo sapiens) (Q13237 whole entry, the tested form may be a part): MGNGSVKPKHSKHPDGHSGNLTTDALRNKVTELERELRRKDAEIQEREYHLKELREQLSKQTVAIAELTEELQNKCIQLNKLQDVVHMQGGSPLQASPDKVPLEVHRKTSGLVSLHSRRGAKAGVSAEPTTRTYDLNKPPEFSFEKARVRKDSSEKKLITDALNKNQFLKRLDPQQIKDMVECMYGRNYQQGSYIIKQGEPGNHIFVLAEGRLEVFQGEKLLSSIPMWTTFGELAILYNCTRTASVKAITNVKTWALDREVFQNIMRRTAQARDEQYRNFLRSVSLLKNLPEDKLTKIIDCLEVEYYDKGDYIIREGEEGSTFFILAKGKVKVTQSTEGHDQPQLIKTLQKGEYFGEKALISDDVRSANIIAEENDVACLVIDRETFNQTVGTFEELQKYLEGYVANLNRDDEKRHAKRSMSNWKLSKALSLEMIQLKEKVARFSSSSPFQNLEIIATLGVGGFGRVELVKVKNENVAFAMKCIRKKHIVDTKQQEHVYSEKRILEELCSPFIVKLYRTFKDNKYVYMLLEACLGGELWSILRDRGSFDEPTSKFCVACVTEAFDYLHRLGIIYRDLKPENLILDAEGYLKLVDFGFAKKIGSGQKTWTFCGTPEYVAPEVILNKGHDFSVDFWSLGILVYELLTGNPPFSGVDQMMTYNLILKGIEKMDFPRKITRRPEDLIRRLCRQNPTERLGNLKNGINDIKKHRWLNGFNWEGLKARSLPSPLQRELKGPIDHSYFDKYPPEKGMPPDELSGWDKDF
Sequence of Serine/threonine-protein kinase SIK1 (Homo sapiens) (P57059 whole entry, the tested form may be a part): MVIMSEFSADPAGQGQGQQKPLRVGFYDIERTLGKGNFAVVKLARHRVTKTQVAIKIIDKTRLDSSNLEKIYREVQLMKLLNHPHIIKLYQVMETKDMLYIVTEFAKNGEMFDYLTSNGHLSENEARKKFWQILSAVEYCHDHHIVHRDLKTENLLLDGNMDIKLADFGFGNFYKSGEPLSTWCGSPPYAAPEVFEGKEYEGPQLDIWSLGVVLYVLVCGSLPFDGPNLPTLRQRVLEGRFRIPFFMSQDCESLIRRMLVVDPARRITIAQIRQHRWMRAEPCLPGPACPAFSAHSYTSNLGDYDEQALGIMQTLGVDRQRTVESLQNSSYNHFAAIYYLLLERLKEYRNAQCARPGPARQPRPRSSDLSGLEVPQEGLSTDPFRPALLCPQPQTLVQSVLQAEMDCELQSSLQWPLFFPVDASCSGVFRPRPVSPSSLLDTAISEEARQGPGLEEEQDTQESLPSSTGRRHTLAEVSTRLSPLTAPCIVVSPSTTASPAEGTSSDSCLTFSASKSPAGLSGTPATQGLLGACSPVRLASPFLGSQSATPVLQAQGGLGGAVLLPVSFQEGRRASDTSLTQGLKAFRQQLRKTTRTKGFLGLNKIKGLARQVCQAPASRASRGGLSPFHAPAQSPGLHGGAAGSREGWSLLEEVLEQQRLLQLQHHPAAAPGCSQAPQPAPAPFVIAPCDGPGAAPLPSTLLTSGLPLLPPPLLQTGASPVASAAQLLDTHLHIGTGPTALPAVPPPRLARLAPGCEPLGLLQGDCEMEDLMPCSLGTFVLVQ
Sequence of Serine/threonine-protein kinase Nek1 (Homo sapiens) (Q96PY6 whole entry, the tested form may be a part): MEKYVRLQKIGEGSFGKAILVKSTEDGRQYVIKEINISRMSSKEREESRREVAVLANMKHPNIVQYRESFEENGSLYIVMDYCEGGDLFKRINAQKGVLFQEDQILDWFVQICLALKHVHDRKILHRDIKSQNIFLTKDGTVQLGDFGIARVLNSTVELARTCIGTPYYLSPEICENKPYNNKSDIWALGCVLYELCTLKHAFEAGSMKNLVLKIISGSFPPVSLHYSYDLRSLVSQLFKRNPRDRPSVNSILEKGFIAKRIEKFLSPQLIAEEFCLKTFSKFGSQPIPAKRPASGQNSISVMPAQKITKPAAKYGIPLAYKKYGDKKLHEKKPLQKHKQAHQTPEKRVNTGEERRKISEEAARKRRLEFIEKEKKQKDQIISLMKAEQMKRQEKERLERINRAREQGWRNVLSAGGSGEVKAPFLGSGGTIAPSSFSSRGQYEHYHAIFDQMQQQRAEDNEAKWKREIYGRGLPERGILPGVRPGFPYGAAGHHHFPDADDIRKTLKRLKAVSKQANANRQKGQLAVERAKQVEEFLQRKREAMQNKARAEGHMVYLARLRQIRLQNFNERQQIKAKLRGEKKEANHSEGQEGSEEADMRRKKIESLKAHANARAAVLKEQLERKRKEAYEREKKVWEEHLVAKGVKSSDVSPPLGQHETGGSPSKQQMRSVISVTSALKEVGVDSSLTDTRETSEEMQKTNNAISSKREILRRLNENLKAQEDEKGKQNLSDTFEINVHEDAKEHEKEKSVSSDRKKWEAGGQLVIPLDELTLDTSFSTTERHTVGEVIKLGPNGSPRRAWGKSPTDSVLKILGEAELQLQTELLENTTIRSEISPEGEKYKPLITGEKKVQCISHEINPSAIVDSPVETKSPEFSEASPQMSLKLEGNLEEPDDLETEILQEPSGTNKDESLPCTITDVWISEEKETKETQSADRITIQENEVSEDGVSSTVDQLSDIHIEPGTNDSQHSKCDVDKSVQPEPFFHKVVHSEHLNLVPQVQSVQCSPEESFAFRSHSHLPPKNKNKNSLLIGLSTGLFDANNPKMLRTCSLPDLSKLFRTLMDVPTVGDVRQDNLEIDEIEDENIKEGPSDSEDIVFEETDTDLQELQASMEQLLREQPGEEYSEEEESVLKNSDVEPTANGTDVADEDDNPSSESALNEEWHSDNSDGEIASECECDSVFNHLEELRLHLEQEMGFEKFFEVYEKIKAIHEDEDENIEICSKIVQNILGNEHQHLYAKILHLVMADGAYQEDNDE

COc1cc(OC)c(Cl)c(N2Cc3cnc(Nc4ccc(F)cc4)nc3N(C3CCN(C(=O)/C=C/CN(C)C)CC3)C2=O)c1Cl
Activity [1]: 89% | Activity [2]: 38% | Activity [3]: 0.6% | Activity [4]: 100% | Activity [5]: 100% | Activity [6]: 90% | Activity [7]: 73% | Activity [8]: 100% | Activity [9]: 87% | Activity [10]: 89% | Activity [11]: 100% | Activity [12]: 87% | Activity [13]: 100% | Activity [14]: 93% | Activity [15]: 46% | Activity [16]: 19% | Activity [17]: 26% | Activity [18]: 100% | Activity [19]: 73% | Activity [20]: 7.1% | Activity [21]: 100%
